# Most compounds without a hit are left out; they make up all but 3.7% or so of the library.
# FXN GAA850 act: increases GAA850 frataxin promoter reporter activity; activation, % at 6 µM; AID 540364; HEK293 lucGAA850 FXN promoter luciferase reporter, 24 h; percent of 10 µM SAHA response; 360,000 compounds, 0.56% hits;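 active = activation above the average of all compounds screened plus 3 SD, cutoff fixed separately per campaign, cut at about 7.5% in these data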;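 note: 0% = DMSO wells and 100% = 10 µM SAHA wells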
# AHR activator: activators of human aryl hydrocarbon receptor; 320,000 compounds, 2.5% hits; AID 2796; activation, % at 5 µM; AHR-responsive luciferase reporter cells, luminescence; in the data active = activation above about 47%;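 note: 0% = vehicle wells and 100% = reference agonist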
# SR-BI DiI inh: blocks mouse SR-BI lipid uptake from DiI-HDL | Q61009 | ldlA[mSR-BI] CHO cells, DiI-HDL uptake fluorescence, 3 h | inhibition, % at 12.5 µM | 320,000 compounds, 0.96% hits | AID 488896;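 active = mean replicate inhibition of at least 70% and a set share of replicates each scoring 70 or more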;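 note: 0% = median of neutral control wells and 100% = median of positive control wells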
# SR-BI uptake up: SR-BI HDL lipid transfer activation; activation, % at 12.5 µM; CHO ldlA[mSR-BI] cells, DiI-HDL uptake fluorescence, 3 h; 100 = double the neutral-control signal; 320,000 compounds, 0.096% hits; AID 504775;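 active = mean replicate activation of at least 60% and every replicate at or above 60%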;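 note: 0% = median plate neutral-control signal and 100% = twice that signal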
#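 system = CHO ldlA[mSR-BI] cells, LDL receptor-null, SR-BI overexpressing | medium = Ham's F12 with 0.5% BSA, HEPES 25 mM, pH 7.4 | probe or stimulus = DiI-HDL 10 µg/mL | compound dosing = single-point compound dose | incubation = compound exposure 3 h, 37 °C | technique = DiI fluorescence, bottom read | read-out = cell-associated DiI fluorescence as measure of HDL uptake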
# GASC-1 inh: blocks human GASC-1 demethylase activity; GST-JMJD2C(1-420) H3K9me3 demethylation, DELFIA europium; 330,000 compounds, 0.069% hits; inhibition, % at 2.35 µM; Q9H3R0; AID 2099;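 active = more than half of a compound's replicate wells show inhibition beyond 50%, single wells judged on their own value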;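 note: signal counts dimethyl H3K9 product captured on neutravidin plate; 0% = median of DMSO wells and 100% = 0.3 times that DMSO median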
# Target sequence (Q9H3R0 1-420 limits assumed): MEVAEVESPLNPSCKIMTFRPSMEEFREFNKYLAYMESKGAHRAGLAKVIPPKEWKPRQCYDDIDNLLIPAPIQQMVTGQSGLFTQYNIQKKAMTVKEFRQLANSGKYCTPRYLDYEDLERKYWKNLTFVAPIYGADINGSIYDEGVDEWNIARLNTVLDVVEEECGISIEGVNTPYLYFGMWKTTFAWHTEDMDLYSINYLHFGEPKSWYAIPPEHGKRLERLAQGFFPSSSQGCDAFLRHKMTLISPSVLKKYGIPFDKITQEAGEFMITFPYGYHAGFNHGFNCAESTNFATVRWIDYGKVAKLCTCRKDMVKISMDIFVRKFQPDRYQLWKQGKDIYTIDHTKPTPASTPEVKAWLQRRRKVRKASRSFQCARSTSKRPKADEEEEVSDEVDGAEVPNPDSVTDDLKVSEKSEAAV
# GAA30 FXN cntr: GAA30 FXN promoter activation counter-screen; AID 588350; shares compounds with FXN GAA850 act; activation, % at 6 µM; HEK293 lucGAA30 FXN promoter luciferase, 24 h; DMSO = 0%, 5 µM ipriflavone = 100%; 1,900 compounds, 66% hits;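 active = mean activation above the mean of solvent-only control wells plus 3 SD, cut at about 22% in these data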;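 note: counterscreen of GAA850 promoter hits where activity marks nonselective or luminescence artifacts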
# GAA850 confirm: confirmation of GAA850 frataxin (FXN) promoter activators; HEK293 lucGAA850 FXN promoter luciferase reporter, 24 h; 100% = activation by SAHA; AID 588351; activation, % at 6 µM; 1,900 compounds, 86% hits; shares compounds with FXN GAA850 act;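 active = mean activation above a set limit taken from the primary screen, cut at about 8% in these data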;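 note: 0% = DMSO wells and 100% = 10 µM SAHA wells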
# * = called active by the depositor; nt = no result shown.
SMILES,FXN GAA850 act,AHR activator,SR-BI DiI inh,SR-BI uptake up,GASC-1 inh,GAA30 FXN cntr,GAA850 confirm
CC(=O)Nc1ccc(N/C=C/C(=O)c2ccc(C)o2)cc1,8.9*,-2,2,-2,-2,95*,30*
CCN(CC)S(=O)(=O)c1cc(NC(=O)CSc2nc3c(cc2C#N)C(=O)CC(C)(C)C3)ccc1C,10*,-2,72*,-72,-2,6,3
COC(=O)c1ccc(COc2ccc(C(C)(C)C)cc2)o1,5,4,-7,7,-1,nt,nt
N#C/C(=N\Nc1ccc(Cl)cc1)C(=N)N1CCCCCC1,12*,21,-2,2,-7,130*,49*
Cc1ccc(NN2C(=O)C=C(c3ccccc3)C2=O)cc1,10.0*,nt,nt,nt,-14,32*,28*
COc1ccc(S(=O)(=O)N2CCOCC2)cc1NC(=O)Cc1sc(C)nc1-c1ccc(F)cc1,1,-1,8,-8,-23,nt,nt
Cc1c(C(=O)NCc2cccc(Cl)c2)sc(=O)n1Cc1cccc(F)c1,12*,nt,nt,nt,nt,16,6
Cc1cccc(C)c1NC(=S)N(CCCN1CCCCC1)Cc1ccco1,2,2,-39,39,-10,nt,nt
CCN(CC)c1ccc(S(=O)(=O)N2CCCCC2)cc1NC(=O)CN1C(=O)NC2(CCCC2)C1=O,9.0*,-2,-32,32,-19,21,10*
CC(OCC(O)CN(C)Cc1nc2ccccc2c(=O)[nH]1)c1ccc(Cl)cc1 (stereo not given),0,3,9,-9,-4,nt,nt
O=C(NCC1CCCN1S(=O)(=O)c1cccs1)C(=O)Nc1ccc(F)cc1 (stereo not given),3,-3,4,-4,53,nt,nt
Cc1ccc(-c2cn(-c3ccccc3)c(SCC(N)=O)n2)cc1C,4,18,21,-21,0,nt,nt
COc1ccc(C(=O)N2N=C3CC(C)(C)OCC3C2c2ccccc2)cc1 (stereo not given),-2,-2,22,-22,4,nt,nt
CCCc1ccc(OCc2ccc(C(=O)N3CCSCC3)o2)cc1,7.6*,8,-2,2,-11,100*,38*
Cc1cccc(NC(=O)c2ccc3nc(N4CCOCC4)sc3c2)c1C,0,10,5,-5,25,nt,nt
N/C(CN1CCSCC1)=N\OCc1c(F)cccc1Cl,3,0,-14,14,-10,nt,nt
CCOC(=O)CNc1c(-c2ccc(OC)cc2)nc2ccc(Cl)cn12,8.0*,9,-11,11,10,92*,25*
CCOc1ccc(N2C(=O)C(Cl)=C(Nc3ccccc3O)C2=O)cc1,1,15,15,-15,-4,nt,nt
CCOc1ccc(OCc2ccc(C(=O)O)o2)cc1,2,3,-21,21,0,nt,nt
COc1ccc(C2c3cc(OC)c(OC)cc3CCN2C(=O)c2ccccc2Br)cc1OC (stereo not given),-2,-3,-2,2,3,nt,nt
C/C(=N\O)c1sc(-c2ccccc2)nc1C,8.1*,nt,1,-1,13,123*,34*
C/C(CC(=O)NCc1ccccc1Cl)=N/NC(=O)c1ccccn1,8.2*,3,nt,nt,25,50*,14*
Cc1ccc(C(=O)NNC(=O)C2CCN(c3ncccn3)CC2)cc1,2,3,0,0,2,nt,nt
COc1ccc(S(=O)(=O)N2CCCCC2)cc1NC(=O)Cc1sc(C)nc1-c1ccc(F)cc1,13*,2,36,-36,-4,22*,11*
O=C1c2ccccc2C(=O)N1Nc1ccccc1,-1,-2,-22,22,8,nt,nt
SMILES,FXN GAA850 act,AHR activator,SR-BI DiI inh,SR-BI uptake up,GASC-1 inh,GAA30 FXN cntr,GAA850 confirm
CCC12C(=O)C(CC)(C(c3ccccc3)=C1c1ccccc1)[C@@H]1C(=O)N(c3ccccc3)C(=O)C12 (stereo not given in full),11*,2,-30,30,10,20,11*
Cc1ccc(OCCSc2nc(N)cc(N)n2)cc1,9.1*,0,-6,6,4,110*,37*
CC1CCCN(C(=O)c2cn(-c3ccccc3)nc2-c2cccnc2)C1 (stereo not given),2,1,35,-35,6,nt,nt
O=C(CSc1ccc(-c2ccncc2)nn1)N1CCCC1,0,1,nt,nt,-1,nt,nt
C=CCn1c(SCC(=O)NCc2ccc3c(c2)OCO3)nc2scc(-c3ccc(F)cc3)c2c1=O,3,5,-37,37,-2,nt,nt
O=CNC1c2ccccc2CCc2ccccc21,-1,nt,5,-5,nt,nt,nt
CC(=O)Nc1cccc(OCC(=O)Nc2sccc2C(N)=O)c1,9.8*,25,nt,nt,-1,109*,36*
Cc1ccc(S(=O)(=O)N2CCOCC2)cc1NC(=O)CN1C(=O)NC2(CCCC2)C1=O,2,-1,-10,10,25,nt,nt
CN(Cc1ccccc1)c1nc(N)c([N+](=O)[O-])c(NCc2ccccc2)n1,7.7*,2,-2,2,7,35*,12*
CC(C)C[C@H](NC(=O)c1nc[nH]c1C(=O)N1CCNCC1)C(=O)OCc1ccccc1,2,-2,-18,18,-5,nt,nt
CN1C(=O)[C@@H]2[C@@H]3C[C@@H]([C@H]4ON=C(c5ccccc5OCC#N)[C@@H]34)[C@@H]2C1=O,2,3,-2,2,nt,nt,nt
C=CCn1c(SC(C)C(=O)NCc2ccc3c(c2)OCO3)nc2scc(-c3ccccc3)c2c1=O (stereo not given),7.8*,1,10,-10,-3,12,10*
Cc1cccc(OCc2ccc(C(=O)N3CCOCC3)o2)c1,-1,2,nt,nt,6,nt,nt
Cc1c(C(=O)NCc2ccc(Cl)c(Cl)c2)sc(=O)n1Cc1cccc(F)c1,1,nt,nt,nt,nt,nt,nt
C=C(C)c1sc(-c2ccccc2)nc1C,nt,-1,nt,nt,10,nt,nt
Cc1cccc(C(=O)Nc2ccc(C(=O)/C=C/c3ccncc3)cc2)c1,17*,5,39,-39,-2,16,27*
C=CCNC(=S)Nc1c(N)n(C)c(=O)n(C)c1=O,-2,2,-33,33,14,nt,nt
COc1ccc(/C=C/C2=NNC(=O)CC2)cc1,7.7*,1,-23,23,0,83*,32*
CCOC(=O)NC(=O)CSc1nc(-c2ccc(C)c(C)c2)cn1-c1ccccc1,7.9*,18,50,-50,0,62*,34*
CCOC(=O)c1c(CSC(=N)N)n(-c2ccccc2)c2cc(Br)c(OC(C)=O)cc12,10*,0,44,-44,6,-7,33*
COCCNc1c(-c2ccc(OC)cc2)nc2ccc(Cl)cn12,7,5,34,-34,13,nt,nt
